ChEMBL document CHEMBL5661969, “Preclinical evaluation of a potent novel DNA-dependent protein kinase inhibitor NU7441” (Cancer Res, 2006)

Key:
[1] = Inhibition of DNA-PK in Chinese hamster DNA-PK proficient V3-YAC cells assessed as potentiation of ionizing radiation-induced cytotoxicity by measuring radiation LD90 at 0.5 umol/L preincubated for 1 hr followed by gamma-irradiation and measured after 16 hrs by crystal violet staining based assay; parameters: species or system Cricetulus griseus; details: dose 0.5 µmol/L; time 17 hrs; condition cancer
In short: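 Clonogenic assay in V3/V3-YAC cells. Cells were then reseeded in drug-free medium, and crystal violet colonies were counted after 10–14 days. LD90 is the radiation dose killing 90%. DMR90 is LD90 without inhibitor divided by LD90 with inhibitor.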

[2] = Cytotoxicity against Chinese hamster DNA-PK deficient V3 cells assessed as reduction in cell survival at 0.5 umol/L measured after 16 hrs in presence of etoposide by crystal violet staining based assay; format: toxicity, Cricetulus griseus; details: v3, 16 h, 0.5 µM, dose 0.5 µmol/L
In short: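 Exponentially growing cells exposed 16 h to agent (0.5 or 1.0 μmol/L), with or without etoposide or doxorubicin, at 0.5% DMSO final; controls get DMSO alone. Cells are then trypsinized, reseeded at 100–100,000 per dish in drug-free medium and grown 10–14 days. Colonies stained with crystal violet and counted automatically.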

[3] = Growth inhibition of human LoVo cells measured after 5 days by crystal violet staining based assay; format: toxicity, cell-based; details: time 5 day
In short: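 LoVo and SW620 cells in 96-well plates under 5-day continuous exposure to agent, and growth measured relative to control.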

LoVo [4] = experiment: Cell cycle arrest in human LoVo cells assessed as increase in G1-phase cell population at 1 umol/L measured after 1 hr by propidium iodide staining based flow cytometry relative to control; format: toxicity; details: 1 µM, dose 1 µmol/L
In short: (§1)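 Asynchronous SW620 or LoVo cells, seeded 24 h earlier, given control or 1 μmol/L agent medium for 1 h before ionizing radiation, etoposide or doxorubicin, then incubated a further 16 h. Cells fixed in 70% ethanol, stained with propidium iodide (400 μg/mL) plus RNase (1 mg/mL), and analysed by 488 nm flow cytometry.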

LoVo [5] = experiment: Cell cycle arrest in human LoVo cells assessed as reduction in S-phase cell population at 1 umol/L measured after 1 hr by propidium iodide staining based flow cytometry relative to control; format: toxicity; parameters: scale not given: the % may be the effect or the level left; details: 1 µM, dose 1 µmol/L; in short: as §1
[6] = Cmax in BALB/c mouse at 10 mg/kg, po by HPLC analysis; format: ADME, organism-based; details: in vivo
In short: (§2)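 Female BALB/c mice dosed 5 mg/kg i.v. in 10% DMSO/10% cyclodextrin in saline, or 10 mg/kg i.p. or orally at 1 mg/mL in 40% PEG400/saline. Plasma taken at 5, 10, 15, 30, 60, 90, 120, 180, 240 and 360 min, three mice per time. Acetonitrile precipitation, C18 HPLC with UV detection at 329 nm against a plasma standard curve. Parameters derived from mean concentrations.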

[7] = Tmax in BALB/c mouse at 10 mg/kg, po by HPLC analysis; format: ADME, organism-based; details: in vivo; in short: as §2
[8] = Cmax in BALB/c mouse at 10 mg/kg, ip by HPLC analysis; format: ADME, organism-based; details: in vivo; in short: as §2
[9] = AUClast in BALB/c mouse at 10 mg/kg, ip by HPLC analysis; format: ADME, organism-based; details: in vivo; in short: as §2
[10] = Bioavailability in BALB/c mouse at 10 mg/kg, ip by HPLC analysis; format: ADME, organism-based; details: in vivo; in short: as §2
[11] = Ratio of drug level in kidney to plasma of human SW620 cell xenografted athymic nude CD1 mouse at 10 mg/kg, ip measured after 90 mins by HPLC analysis; format: ADME, organism-based
In short: (§3)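 Female CD-1 nu/nu mice bearing s.c. flank SW620 tumours (1×10^7 cells, ~650 mm³ at 10–14 days) given 10 mg/kg i.p. Tissues snap frozen, homogenised 1:3 in PBS. Acetonitrile precipitation, C18 HPLC with acetate pH 5/acetonitrile 75:25 mobile phase, UV 329 nm; tissue levels by method of addition. Tissue/plasma ratio, mean of three mice per time.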

[12] = Ratio of drug level in liver to plasma of human SW620 cell xenografted athymic nude CD1 mouse at 10 mg/kg, ip measured after 60 mins by HPLC analysis; format: ADME, organism-based; in short: as §3
[13] = Ratio of drug level in liver to plasma of human SW620 cell xenografted athymic nude CD1 mouse at 10 mg/kg, ip measured after 90 mins by HPLC analysis; format: ADME, organism-based; in short: as §3
[14] = Drug level in tumor of human SW620 cell xenografted athymic nude CD1 mouse at 10 mg/kg, ip measured after 4 hrs by HPLC analysis; format: ADME, organism-based, Neoplasm, SW-620; details: read-out: Drug uptake
In short: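 CD1 nu/nu female mice carry s.c. SW620 flank tumours (1×10^7 cells), used at ~650 mm³. Single 10 mg/kg i.p. dose, tumour excised and snap frozen at time points up to 240 min, then homogenized 1:3 in PBS. HPLC-UV at 329 nm; tissue levels by the method of addition. Three mice per time point.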

O=c1cc(N2CCOCC2)oc2c(-c3cccc4c3sc3ccccc34)cccc12
LD90 [1]: 2.8 Gy
Activity [2]: Toxic
GI50 at 120 h [3]: 520 nM
Activity (LoVo [4]): 54%
Activity (LoVo [5]): 72%
Cmax [6]: 500 ng/mL
Tmax [7]: 30 min
Cmax [8]: 2400 ng/mL
AUC(0-t) [9]: 2500 ng·h/mL
bioavailability [10]: 100%
Kp at 1.5 h [11]: 14
Kp at 1 h [12]: 5.4
Kp at 1.5 h [13]: 19
concentration at 4 h [14]: 500 nM
